These results are taken from ChEMBL document CHEMBL1142104, “Anti-HCV bioactivity of pseudoguaianolides from Parthenium hispitum” (J Nat Prod, 2007).

Series [1] can be described thus: Cytotoxicity against Huh7 replicon cells. It counts as cell-based. The conditions noted are these: human, huh-7. In general terms: A replicon is a self-replicating genome or part of one, used to study replication in cells.
The subject of series [2] is Hepatitis C virus. Nature of the series: Antiviral activity against HCV in Huh7 cells at 2 uM by subgenomic replicon assay. It counts as functional, Hepacivirus hominis. Particulars: Huh-7; call rule not given here. In outline: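 Huh-7 replicon cells (luciferase reporter), grown to 85% confluency with >95% viability, seeded at 11 000 cells/well; compound added and incubated 48 h at 37 °C. Plates cooled 30 min to room temperature, luciferase reagent added, luminescence read after 3 min. Inhibition calculated with no-cell wells as low signal and compound-free cells as high signal; duplicate testing.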

Each structure is given as a SMILES string.

Turning to `C=C1C(=O)O[C@@H]2[C@H]1CCC(COC(=O)C(C)CC)[C@]1(O)CCC(=O)[C@@]21C` (some centres undefined), the Activity result in series [1] is given as “Not Active”. For the same compound, the inhibition (in general, the relative decrease from the control value, in per cent) at 2 µM in series [2] was 25%.
In the same order, the values of `C=C1C(=O)O[C@@H]2[C@H]1CCC(COC(=O)CC(C)C)[C@]1(O)CCC(=O)[C@@]21C` (some centres undefined) are “Not Active” and 63%.
Taken in the same sequence, the figures for `C=C1C(=O)O[C@@H]2[C@H]1CC[C@H](COC(=O)CC)[C@]1(O)CCC(=O)[C@@]21C` [HISPITOLIDE A] were “Not Active” and 55%.
In the same order, the values of `C=C1C(=O)O[C@@H]2[C@H]1CC[C@H](COC(=O)CCC)[C@]1(O)CCC(=O)[C@@]21C` [HISPITOLIDE B] are “Not Active” and 90%.
As to `C=C1C(=O)O[C@@H]2[C@H]1CC[C@H](COC(=O)/C(C)=C/C)[C@]1(O)CCC(=O)[C@@]21C` [HISPITOLIDE C], in series [1], the Activity result is “Not Active”. This compound also displayed an inhibition at 2 µM in series [2] of 98%.
`C=C1C(=O)O[C@@H]2[C@H]1CC[C@H](COC(=O)C=C(C)C)[C@]1(O)CCC(=O)[C@@]21C` [HISPITOLIDE D]: the Activity result in series [1] is on record as “Not Active”. In series [2], this compound displayed an inhibition at 2 µM of 98%.
Taken in the same sequence, the figures for `C=C1C(=O)O[C@@H]2[C@H]1CC[C@H](COC(=O)/C(C)=C\C)[C@]1(O)CCC(=O)[C@@]21C` [HISPITOLIDE E] were “Not Active” and 65%.
